Yeast superoxide: yeast age-related superoxide inhibition as caloric restriction mimetic; actives 0.18% (n = 330,000); S. cerevisiae aged cells, superoxide DHE fluorescence; hits give low values; superoxide response (% of plate mean), % at 10 µM;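 active means superoxide response under a set limit, about three screen SD below normal, cut at about 65% in these data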;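 further: yeast aged for seven days with compound at 30 °C before DHE staining; 100% = average MFI of all compound-treated wells on the plate with controls excluded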
IDE inh: inhibitors of human insulin-degrading enzyme in cells. P14735. HEK cells, FAbetaB cleavage, fluorescence polarization. inhibition, % at 5.59 µM. actives 0.41% (n = 320,000). AID 434962;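 active means percent inhibition above the average of all tested compounds plus 3 SD, set per screening campaign, cut at about 16% in these data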;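 further: IDE supplied by intact live HEK cells; FP after avidin binding of uncleaved biotin substrate so inhibition keeps polarization high; 0% = DMSO wells and 100% = 60 µM reference IDE inhibitor Ii1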
IDE cell activ: IDE (human) activation, cell-based. P14735. HEK cells, FAbeta-B cleavage, fluorescence polarization; 0% vehicle, 100% cell-free pure enzyme wells. activation, % at 5.96 µM. actives 0.073% (n = 340,000). AID 493087;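 active means activation above the mean of all tested compounds plus 3 SD, set per screening campaign, cut at about 17% in these data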
Tb MetRS inh: Trypanosoma brucei MetRS inhibition; actives 0.4% (n = 360,000); inhibition, % at 11.9 µM; AID 624268; purified T. brucei MetRS, ATP depletion, Kinase-Glo luminescence;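 active means inhibition above a per-plate cutoff of the control wells' mean inhibition plus 3 SD, cut at about 5.5% in these data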;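 further: 0% = DMSO wells median and 100% = median of wells with control inhibitor compound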
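Dosing: 11.9 µM compound single dose, 0.9% DMSO; Assay system: purified T. brucei MetRS enzyme; Measured by: Kinase-Glo luciferase luminescence reporting remaining unconsumed ATP; Schedule: 15 min plus 2 h at 25 °C.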
HDAC3 inh: blocks human histone deacetylase 3 | O15379 | recombinant HDAC3, fluorogenic peptide/trypsin coupled, fluorescence | inhibition, % at 8.3 µM | actives 0.15% (n = 320,000); in the data active means inhibition above about 26%, passing the limit was not always enough; inconclusive means no clear call, values can overlap the other calls
Target sequence (O15379 whole entry, looked up): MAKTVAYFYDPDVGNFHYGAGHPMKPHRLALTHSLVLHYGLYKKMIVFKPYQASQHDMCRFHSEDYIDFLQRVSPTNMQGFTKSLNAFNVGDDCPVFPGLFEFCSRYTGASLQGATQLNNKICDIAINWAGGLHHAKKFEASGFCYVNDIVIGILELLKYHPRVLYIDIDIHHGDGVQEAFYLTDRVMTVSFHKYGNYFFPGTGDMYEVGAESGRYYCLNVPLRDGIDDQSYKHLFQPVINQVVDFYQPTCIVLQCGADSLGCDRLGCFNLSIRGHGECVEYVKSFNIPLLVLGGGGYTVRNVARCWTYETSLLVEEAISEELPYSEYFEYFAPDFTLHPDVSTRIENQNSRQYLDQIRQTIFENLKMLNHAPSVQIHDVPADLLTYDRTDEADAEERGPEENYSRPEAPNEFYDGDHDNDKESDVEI
Efflux pump inh: inhibitors of Candida antifungal efflux pumps expressed in yeast; S. cerevisiae Candida pump triplex, Nile Red efflux; inhibition, % at 10 µM; actives 0.44% (n = 330,000); AID 485275;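 active means plate passing quality check with inhibition over a set limit, or well fluorescence over plate mean plus 4 SD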;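 further: Nile Red retained in pooled yeast measured as flow cytometry median fluorescence; 0% = buffer negative control and 100% = Enniatin B positive control; higher means more Nile Red kept so more efflux inhibition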
TbMetRS confirm: Trypanosoma brucei MetRS inhibition confirmed | shares compounds with Tb MetRS inh | T. brucei MetRS enzyme, luminescence (ATP depletion) | inhibition, % at 11.9 µM | actives 93% (n = 1,400) | AID 624412; in the data active means inhibition above about 7%
Jurkat tox: counter-screen for T. brucei MetRS inhibitors: Jurkat cell cytotoxicity. AID 624413. shares compounds with Tb MetRS inh. actives 12% (n = 1,400). Jurkat cells viability, ATP luminescence. inhibition, % at 8.3 µM; in the data active means inhibition above about 15%;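 further: 0% = vehicle and 100% = reference inhibitor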
Tb MetRS inh FP: orthogonal test for Trypanosoma brucei MetRS inhibitors; purified T. brucei MetRS, fluorescence polarization; actives 44% (n = 1,400); shares compounds with Tb MetRS inh; inhibition, % at 11.9 µM; in the data active means inhibition above about 17%;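 further: 0% = vehicle wells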
Starred values were filed as active, the others as inactive; ? = inconclusive; · = no result shown; ! = not active in a repeat. Rows were chosen to be rich in hits. Some 1.4% of all compounds tested hit in one or more screens of this group.

SMILES	Yeast superoxide	IDE inh	IDE cell activ	Tb MetRS inh	HDAC3 inh	Efflux pump inh	TbMetRS confirm	Jurkat tox	Tb MetRS inh FP
CC(=O)c1cccc(NC(=O)c2cccc3c(-c4cnn(C)c4)coc23)c1	·	·	·	0	·	·	·	·	·
Cc1ccc(OCCCN(C)C)c(Br)c1	98	1	6	-1	1	0	·	·	·
O=C1CC(SCCc2nc3ccccc3[nH]2)C(=O)N1c1ccc(F)c(Cl)c1 (stereo unspecified)	105	1	0	33*	-3	0	54*	1	30*
COc1ccc(NC(=O)C(NC(C)=O)C(=O)Nc2ccc(F)cc2)cc1 (stereo unspecified)	94	2	2	9.6*	-2	0	19*	-6	0
COc1ccc(C2NC(=S)NC3=C2CCCC3=C2SCCS2)cc1 (stereo unspecified)	101	-6	0	-2	?	0	·	·	·
CN(C)S(=O)(=O)c1cc(NC(=O)c2ccc(-n3ccnc3)c([N+](=O)[O-])c2)ccc1Cl	112	3	-1	9.9*	0	0	22*	34*	14
CCn1c(COc2ccc(Cl)cc2)nnc1SCc1nc2ccccc2[nH]1	97	2	-8	54*	-1	0	58*	12	36*
Cc1ccc(OCc2nnc(SCc3nc4ccccc4[nH]3)n2Cc2ccco2)cc1	85	-4	1	35*	-3	0	62*	14	34*
Brc1ccc(OCc2nc3ccccc3[nH]2)cc1	89	-1	3	10*	-7	0	16*	0	9
CCCOc1ccc(C(=O)CCC(=O)NNC(=O)c2cccs2)cc1	120	8	0	0	-4	0	·	·	·
OC(c1ccc2ccccc2c1)c1ncc(-c2cccc3ccccc23)[nH]1 (stereo unspecified)	·	·	·	0	·	·	·	·	·
Cc1cccc(CC(=O)c2c[nH]c3ccccc23)c1	81	-1	·	11*	-5	0	22*	10	13
COc1cc(NC(=O)SC2=NCCS2)cc(OC)c1	·	·	2	-1	·	·	·	·	·
c1ccc2cc(OCc3nc4ccccc4[nH]3)ccc2c1	91	-1	1	6.0*	16	0	6.8*	4	9
O=C(CNC(=O)c1ccccc1Cl)NCC(c1cccs1)N1CCOCC1 (stereo unspecified)	112	-3	0	0	2	0	·	·	·
N#Cc1ccc(-c2nc3ccc(Br)cn3c2Cc2ccsc2)cc1	·	·	·	-1	·	·	·	·	·
CCN1CCS/C1=C\C=C\C1=[N+](CC)CCS1	·	·	-2	0	·	·	·	·	·
N=c1oc2ccccc2cc1C(=O)Nc1ccc(F)cc1	96	·	-1	0	-5	0	·	·	·
COC(=O)CC/C(O)=C1\C(=O)CC(C)(C)CC1=NCc1nc2ccccc2[nH]1	90	5	-1	48*	3	0	67*	-4	35*
O=C(CSc1nc2ccccc2[nH]1)Nc1cccc(S(=O)(=O)N2CCOCC2)c1	97	-5	-1	40*	-3	0	40*	6	18*
COc1ccc(Cl)cc1NS(=O)(=O)c1c(C)[nH]c(C)c1C(=O)N1CCCCC1	121	1	2	1	1	0	·	·	·
COc1ccc2[nH]c(C(=O)N3CCC(CO)(Cc4cccc(C(F)(F)F)c4)CC3)c(C)c2c1	117	-4	-1	2	13	0	·	·	·
NC(=NCc1ccccc1)NN=Cc1ccnc2ccccc12	·	·	·	7.1*	·	·	10*	12	7
COc1ccccc1-c1sc2cc3c(cc2c1-c1ccc(O)cc1)OCO3	89	2	3	0	13	0	·	·	·
N#Cc1cccc(NC(=O)c2cc(C3CCCCN3C(=O)CCCc3ccccc3)on2)c1 (stereo unspecified)	·	·	·	-1	·	·	·	·	·
SMILES	Yeast superoxide	IDE inh	IDE cell activ	Tb MetRS inh	HDAC3 inh	Efflux pump inh	TbMetRS confirm	Jurkat tox	Tb MetRS inh FP
COc1cccc(NC(=O)CN(C)C(=O)CCNC(=O)c2ccccc2OC)c1	·	·	1	0	·	·	·	·	·
CCC(=O)N1CCC2(CC1)Oc1ccc(F)cc1C(=O)C21CC(c2cccnc2)=NO1 (stereo unspecified)	93	5	2	0	?	0	·	·	·
O=C1CC(N(CCc2ccccc2)C(=S)Nc2ccccc2)C(=O)N1c1ccccc1 (stereo unspecified)	97	4	-1	31*	14	0	38*	3	23*
N=C1S/C(=C\c2ccccc2)C(=O)N1c1ccc(F)cc1	112	-2	0	0	-7	0	·	·	·
O=C(CSc1nnc2c(n1)[nH]c1ccc(F)cc12)Nc1ccccc1F	100	-1	5	3	·	0	·	·	·
COc1ccc(/C=C(/C#N)c2cccnc2)cc1OC	94	-6	3	16*	5	0	21*	-5	15
C[C@H](CO)N1C[C@H](C)[C@@H](CN(C)S(=O)(=O)c2cccs2)Oc2c(NC(=O)Nc3ccccc3)cccc2C1=O	93	7	-4	20*	-2	0	53*	-4	25*
COC(=O)[C@]12CCCCC=C1N(Cc1ccc3c(c1)OCO3)C(=O)[C@H](CC(=O)N1CCN(C(=O)c3ccco3)CC1)C2	·	·	·	0	·	·	·	·	·
CCCc1nc2c(C)cc(Br)cn2c1Cc1ccc(OC)cc1C	·	·	·	0	·	·	·	·	·
COc1cc(/C=C2\SC(=Nc3ccc(O)cc3)NC2=O)cc(OC)c1OC	98	-3	·	·	-7	0	·	·	·
Nc1ccc2nc(CCCCc3nc4ccccc4[nH]3)[nH]c2c1	95	·	-1	9.3*	14	0	14*	3	5
CN(C)CC1CCCCC1OC(=O)/C=C/c1ccc(Cl)cc1Cl (stereo unspecified)	124	3	6	9.0*	5	0	20*	5	12
COc1cccc(NC(=O)C(c2ccccc2)N2CCN(c3ccccn3)CC2)c1 (stereo unspecified)	106	-2	3	-1	11	0	·	·	·
COC(=O)C(Cc1ccccc1)NC(=O)CCc1c[nH]c2ccccc12 (stereo unspecified)	116	4	2	0	-9	0	·	·	·
NC(=NCCCCCCN=C(N)/N=C(\N)Nc1ccc(Cl)cc1)/N=C(\N)Nc1ccc(Cl)cc1	103	-3	4	45*!	10	0	53*	31*	51*

High-throughput results (PubChem BioAssay)
